CFTR F508del cor: CFTR F508del correction in bronchial cells. activity (quench increase), % at 7.58 µM. CFBE cells, YFP halide quenching; stimulated with forskolin plus potentiator P3; % fluorescence drop versus neutral controls. 350,000 tested, 0.36% active;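 active = mean added fluorescence quench of at least 8% versus neutral control, with both replicates also reaching 8%; inconclusive = only one of the mean or replicate conditions met; inactive = mean below 8% and not both replicates reaching 8%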;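 note: cells transiently co-express mutant CFTR-F508del with the halide-sensitive YFP; corrector assay measuring rescue of mutant channel to the surface after 24 h compound exposure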
miR-122 sensor: inhibitors of miR-122 in Huh7 cells; Huh7 miR-122 Renilla luciferase sensor, 48 h; neutral wells = 0, positive control = 100; activation (reporter increase), % at 12.5 µM; 340,000 tested, 0.3% active; AID 602342;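 active = mean replicate activation score at least 90 and every replicate individually at or above 90; inconclusive = only one of the two criteria met; inactive = neither criterion met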;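 note: higher luciferase means less miR-122 activity so hits act as miR-122 inhibitors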
Cneo AK release: causes C. neoformans cell lysis | lysis activity, % at 15 µM | 360,000 tested, 0.2% active | adenylate kinase release luminescence, 4 h; normalised: neutral wells 0, clomiphene wells 100 | AID 651654;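 active = mean lysis activity across replicates of at least 80%, whatever share of replicates individually reach that level; inactive = mean lysis activity below 80%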
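Assay system: Cryptococcus neoformans yeast cells / Dosing: single-point compound dose / Timing: 4 h at 37 °C static, read 1 h later / Measured by: luminescence of released adenylate kinase using an AK detection reagent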
HIV Env fusion: inhibitors of HIV Env-mediated cell fusion | HeLa-JRFL Env/CEM21 cell fusion, luciferase | inhibition, % at 12.3 µM | 360,000 tested, 1.1% active;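 active = mean replicate inhibition score of at least 50 and every replicate individually at or above 50; inconclusive = only one of the two criteria met; inactive = mean below 50 and not all replicates reaching 50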
INS-1E GSIS act: primary screen for activators of insulin secretion dependent on glucose, INS-1E cells, GLuc reporter luminescence. INS-1E GLuc reporter insulin secretion, 2-3 h. activation, % at 16.6 µM. 370,000 tested, 0.61% active. AID 743287;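 active = lowest replicate activation of at least 40%, so every replicate reaches that level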
Ecoli rRNA inh: inhibitors of bacterial rRNA selective over humanized ribosomes; E. coli WT GFP vs humanized-ribosome RFP mutants, fluorescence, 24 h; stronger effect = lower value; DMSO median 0, no signal -100; GFP signal change (wild-type ribosome), % (concentration not given with the values); 350,000 tested, 1.6% active;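 active = significant combined selectivity score with lowered wild-type GFP, culture density cut under 30%, mutant RFP and density less affected; inactive = any of these conditions unmet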
Each line names hits and unclear results; the compound was inactive in the other large screens. Compounds with a hit are over-represented: about 3.1% of the library has one in this group of screens.

COc1cc2c(cc1OC)/C(=C/C(C)=O)OC2	INS-1E GSIS act 119.3 (no result: miR-122 sensor, Cneo AK release, Ecoli rRNA inh)
CCN1CCN(CCCNC(=O)c2ccc3c(c2)N(Cc2ccccc2)CCS3)CC1	INS-1E GSIS act 42.8 (no result: miR-122 sensor)
N#CC1=C(N)NC(SCc2ccccc2)=C(C#N)C12CCCCC2	none (no result: CFTR F508del cor, INS-1E GSIS act, Ecoli rRNA inh)
COc1ccc(C2CC(c3ccccc3O)=NN2c2ccccc2)cc1 (centres undefined)	Ecoli rRNA inh -21 (no result: miR-122 sensor, Cneo AK release)
CCC(=O)N1N=C(c2ccc(C)cc2)CC1c1ccco1 (centres undefined)	none (no result: miR-122 sensor, Cneo AK release)
CCOC(=O)c1ccc2c(c1)sc(=NC(=O)c1ccco1)n2CCOC	INS-1E GSIS act 65 (no result: CFTR F508del cor, Ecoli rRNA inh)
C[C@H]1CN([C@@H](C)CO)C(=O)c2cc(N(C)C)ccc2O[C@@H]1CN(C)CC1CCCCC1	none
O=C1CCCC(O)=C1Sc1cc(Cl)c(Cl)cc1Cl	Ecoli rRNA inh -23
C[C@H](CO)N1C[C@H](C)[C@H](CN(C)C(=O)c2ccncc2)Oc2cc(/C=C/c3ccccc3)ccc2S1(=O)=O	none
NNc1nc2c(-c3ccc(Cl)cc3)nnn2c2ccccc12	none
Cc1ccc(-c2cnc3c(Nc4cccc(OC(F)(F)C(F)F)c4)nccn23)cc1	HIV Env fusion 61
Cc1ccc([N+](=O)[O-])cc1N(CC(=O)Nc1ccc(S(=O)(=O)Nc2cccc(C(F)(F)F)c2)cc1)S(C)(=O)=O	miR-122 sensor 123.1 (no result: CFTR F508del cor, HIV Env fusion, Ecoli rRNA inh)
Cc1cc(C)n(-c2ncnc3sc4c(c23)CCCC4)n1	none (no result: Cneo AK release, HIV Env fusion)
CCN(Cc1cnn(C)c1)C(=O)c1cc(COc2ccc3c(c2)CCCC3)on1	none (no result: miR-122 sensor)
CCN(Cc1ccccc1)C(c1cccs1)c1nnnn1C1CCCCC1 (centres undefined)	HIV Env fusion 96 (no result: CFTR F508del cor, miR-122 sensor, Cneo AK release, Ecoli rRNA inh)
CSc1cc(/C=N/O)c(SC)s1	none (no result: CFTR F508del cor, Cneo AK release, HIV Env fusion, INS-1E GSIS act, Ecoli rRNA inh)
CO[C@@H]1CN(C)C(=O)c2cc(NS(=O)(=O)c3cccc(C)c3)ccc2OC[C@@H](C)N(C(=O)Cc2cccnc2)C[C@H]1C	none (no result: miR-122 sensor, HIV Env fusion)
Fc1ccc(CN2[C@@H]3CN(CC(F)(F)F)C[C@H]2C3c2ccc(Br)cc2)cc1 (some centres undefined)	none (no result: CFTR F508del cor, miR-122 sensor, Cneo AK release, HIV Env fusion)
NNC(=O)c1oc2nc(-c3ccco3)cc(-c3ccco3)c2c1N	Ecoli rRNA inh -14 (no result: CFTR F508del cor)
CCOc1ccccc1N(C(=O)c1ccccc1Cl)C1=NC(C)(C)CS1	Ecoli rRNA inh -23
O=C(Nc1ccc(Cl)cc1)Nc1nnc(-c2ccncc2)s1	none (no result: CFTR F508del cor, Ecoli rRNA inh)
COc1ccc(Cl)cc1NC(=O)CN(C)C(=O)c1sccc1-c1ccccc1	Ecoli rRNA inh -33.3
N#Cc1c2n(c3c(=O)n(Cc4ccccc4)cnc13)CCCC2	Ecoli rRNA inh -25 (no result: HIV Env fusion)
COc1ccccc1N=C1SC(C(=O)Nc2cccc(Cl)c2Cl)C(N)=C1C(N)=O (centres undefined)	CFTR F508del cor 9.5 (no result: miR-122 sensor, Cneo AK release)
O=C(CN1CCOCC1)NC[C@@H]1N[C@@H](CO)[C@H]1c1ccc(-c2ccccc2)cc1	none (no result: HIV Env fusion)
COc1ccc(NC(=O)COc2ccc(N(C)S(=O)(=O)c3ccc(Cl)cc3)cc2)cc1OC	HIV Env fusion 57
Cc1ccc(-c2n[nH]c(=S)n2/N=C/c2cccs2)cc1	Ecoli rRNA inh -33
CNC[C@H]1Oc2ccc(N(C)C)cc2C(=O)N(C)C[C@H]1C	none (no result: CFTR F508del cor, miR-122 sensor, Cneo AK release, HIV Env fusion)
Cc1ccc(Cl)cc1N1CCN(C(=O)Cc2c(C(=O)O)[nH]c3ccccc23)CC1	Ecoli rRNA inh -30 (no result: HIV Env fusion)
COc1ccccc1-c1c(-c2ccc(O)cc2O)n[nH]c1C(F)(F)F	HIV Env fusion 92.5

Source: PubChem BioAssay
